Converted amounts (≈) assume the structure as drawn.
System: Candida albicans
Assay: Antifungal activity against Candida albicans ATCC 10231 by NCCLS-protocol based microplate reader analysis
Assay type: functional
Outline: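 Broth microdilution per NCCLS. Strains grown on potato dextrose agar; inoculum prepared from broth culture (28 °C, 48 h) and adjusted to 104 mycelial fragments/mL. Compounds from 100 μM DMSO stock were serially diluted in triplicate, spore suspension added to 200 μL final volume. Carbendazim served as positive control. Absorbance read at 492 nm after incubation; MIC calculated.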

## CC(C)C1=C[C@H]2C[C@]3(C=O)[C@@H]4CC[C@@H](C)[C@H]4C[C@@]2(CO)[C@]13C(=O)O
  MIC: 18 µM (≈ 5.98 µg/mL)

## CO[C@@H]1[C@@H](C)O[C@@H](OC[C@@]23C[C@@H]4[C@H](C)CC[C@H]4[C@@]4(C=O)C[C@@H]2C=C(C(C)C)[C@@]34C(=O)O)[C@@H](O)[C@@]12OC(=O)[C@H](CCCCCC(=O)O)O2
  MIC: 8.7 µM (≈ 5.77 µg/mL)

## COC(=O)CCC[C@@H]1O[C@@]2(OC1=O)[C@H](O)[C@H](OC[C@@]13C[C@@H]4[C@H](C)CC[C@H]4[C@@]4(C=O)C[C@@H]1C=C(C(C)C)[C@@]34C(=O)O)O[C@H](C)[C@H]2OC
  MIC: 9.8 µM (≈ 6.36 µg/mL)

## COC(=O)CCCCCCC[C@@H]1O[C@@]2(OC1=O)[C@H](O)[C@H](OC[C@@]13C[C@@H]4[C@H](C)CC[C@H]4[C@@]4(C(=O)O)C[C@@H]1C=C(C(C)C)[C@@]34C(=O)O)O[C@H](C)[C@H]2OC
  MIC: 13 µM (≈ 9.37 µg/mL)

## CO[C@@H]1[C@@H](C)O[C@@H](OC[C@@]23C[C@@H]4[C@H](C)CC[C@H]4[C@@]4(C(=O)O)C[C@@H]2C=C(C(C)C)[C@@]34C(=O)O)[C@@H](O)[C@@]12OC(=O)[C@H](CCCCCCCC(=O)O)O2
  MIC: 15 µM (≈ 10.6 µg/mL)

## CO[C@@H]1[C@@H](C)O[C@@H](OC[C@@]23C[C@@H]4[C@H](C)CC[C@H]4[C@@]4(C=O)C[C@@H]2C=C(C(C)C)[C@@]34C(=O)O)[C@@H](O)[C@@]12OC(=O)[C@H](CCCC(=O)O)O2
  MIC: 12 µM (≈ 7.62 µg/mL)

## COC(=O)Nc1nc2ccccc2[nH]1 [CARBENDAZIM]
  MIC: 0.16 µM (≈ 0.0306 µg/mL)

## CC(C)C1=C[C@H]2C[C@]3(C(=O)O)[C@@H]4CC[C@@H](C)[C@H]4C[C@@]2(CO)[C@]13C(=O)O
  MIC: 24 µM (≈ 8.36 µg/mL)

## COC(=O)CCCCCCC[C@@H]1O[C@@]2(OC1=O)[C@H](O)[C@H](OC[C@@]13C[C@@H]4[C@H](C)CC[C@H]4[C@@]4(C=O)C[C@@H]1C=C(C(C)C)[C@@]34C(=O)O)O[C@H](C)[C@H]2OC
  MIC: 2.9 µM (≈ 2.04 µg/mL)

## CO[C@@H]1[C@@H](C)O[C@@H](OC[C@@]23C[C@@H]4[C@H](C)CC[C@H]4[C@@]4(C=O)C[C@@H]2C=C(C(C)C)[C@@]34C(=O)O)[C@@H](O)[C@@]12OC(=O)[C@H](CCCCCCCC(=O)O)O2
  MIC: 3.7 µM (≈ 2.56 µg/mL)

From ChEMBL document CHEMBL4414571, “Sordarin Diterpene Glycosides with an Unusual 1,3-Dioxolan-4-one Ring from the Zoanthid-Derived Fungus Curvularia hawaiiensis TA26-15” (2019)
